Active and inactive are the calls of the source. No cut-off for these calls is given here.
Experiments:
Type in all cases: functional, cell-based
[1] = system: HT-22; test: Neuroprotective activity against oxygen glucose deprivation-induced cell death in mouse HT22 cells assessed as increase cell survival at 6.25 to 100 uM by MTT assay
Summary of the method: (§1)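 Mouse hippocampal HT-22 cells were split into blank control, OGD model and treated groups. Treated cells were exposed to oxygen glucose deprivation with test compound at 5 concentrations. The reference compound was dosed at 10 times the test-compound level. Viability was read by MTT and compared against the control and model groups. Each assay was run in triplicate.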

[2] = system: HT-22; test: Neuroprotective activity against H2O2-induced oxidative stress-mediated cell death in mouse HT22 cells assessed as compound level causing increase cell survival at 1 to 100 uM by MTT assay
[3] = system: HT-22; test: Neuroprotective activity against oxygen glucose deprivation-induced cell death in mouse HT22 cells assessed as increase cell survival at 100 uM by MTT assay; summary of the method: as §1

| Compound | Activity [1] | Activity [2] | Activity [3] |
| --- | --- | --- | --- |
| CCC/C=C1/Oc2ccccc2C1=O | Dose-dependent effect | – | – |
| CCC/C=C1/C(=O)Oc2ccccc21 | Dose-dependent effect | – | – |
| CCCCC1Oc2c(ccc(OC)c2OC)C1=O (stereo unspecified) | Dose-dependent effect | – | – |
| CCC/C=C1/Oc2ccc(OC(=O)CCC(=O)OCCCCOc3no[n+]([O-])c3S(=O)(=O)c3ccccc3)cc2C1=O | Dose-dependent effect | Active | – |
| CCC/C=C1/Oc2c(ccc(OC)c2OC)C1=O | Dose-dependent effect | – | – |
| CCC/C=C1/Oc2cc(OC)ccc2C1=O | Dose-dependent effect | Active | – |
| CCC/C=C1/C(=O)Oc2ccc(OC)cc21 | Dose-dependent effect | – | – |
| CCC/C=C1/Oc2ccc(OC(=O)CCC(=O)OC/C=C/COc3no[n+]([O-])c3S(=O)(=O)c3ccccc3)cc2C1=O | Dose-dependent effect | – | – |
| CCC/C=C1/C(=O)Oc2cc(OC)ccc21 | Dose-dependent effect | – | – |
| CCC/C=C1/Oc2ccc(OC(=O)CCC(=O)OCCCOc3no[n+]([O-])c3S(=O)(=O)c3ccccc3)cc2C1=O | Dose-dependent effect | Active | Active |
| CCC/C=C1/Oc2ccc(OC(=O)CCC(=O)OC(C)CCOc3no[n+]([O-])c3S(=O)(=O)c3ccccc3)cc2C1=O (stereo unspecified) | Dose-dependent effect | – | – |
| CCCCC1Oc2cc(OC)ccc2C1=O (stereo unspecified) | Dose-dependent effect | – | – |
